This is one part of a sample in which hits are shown more often than they occur.
GASC1 inh = KDM4C (human) demethylase inhibition; Q9H3R0; GST-KDM4C 2-372, H3K9me3 peptide, LANCE TR-FRET; inhibition, % at 12.5 µM; 96,000 tested, 0.15% active;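 active = mean replicate inhibition above about 25%, with at least 55% of replicates also reaching it, limit read from the data, passing the limit was not always enough; inconclusive = only one of those two conditions met; inactive = neither condition met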
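Material: GST-tagged GASC-1 (JMJD2C) catalytic fragment, aa 2-372 / Quantity: enzyme final amount 10 nM / Medium: HEPES buffer, pH 7.5, plus ascorbate / Doses: one test concentration per compound / Incubation: 30 min reaction, 60 min detection, RT / Measured by: LANCE TR-FRET / Read-out: inhibition from TR-FRET ratio decrease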
T cruzi growth-1 = inhibitors of T. cruzi proliferation; T. cruzi beta-gal in NIH3T3, GalScreen luminescence, 90 h; inhibition, % at 8.34 µM; 77,000 tested, 5.9% active; AID 624255;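 active = mean inhibition above about 93%, with at least 55% of replicates each passing it, limit read from the data, passing the limit was not always enough; inconclusive = only one of those two conditions holds; inactive = neither condition holds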
IDH1 R132H inh = blocks human IDH1 R132H reductase activity; O75874; diaphorase/resazurin fluorescence, 60 min; inhibition, % at 10 µM; 70,000 tested, 0.18% active; AID 624101; in the data active = inhibition above about 34%; inconclusive = no clear call, values can overlap the other calls; inactive = below about 11%
Target sequence (O75874 whole entry R132H): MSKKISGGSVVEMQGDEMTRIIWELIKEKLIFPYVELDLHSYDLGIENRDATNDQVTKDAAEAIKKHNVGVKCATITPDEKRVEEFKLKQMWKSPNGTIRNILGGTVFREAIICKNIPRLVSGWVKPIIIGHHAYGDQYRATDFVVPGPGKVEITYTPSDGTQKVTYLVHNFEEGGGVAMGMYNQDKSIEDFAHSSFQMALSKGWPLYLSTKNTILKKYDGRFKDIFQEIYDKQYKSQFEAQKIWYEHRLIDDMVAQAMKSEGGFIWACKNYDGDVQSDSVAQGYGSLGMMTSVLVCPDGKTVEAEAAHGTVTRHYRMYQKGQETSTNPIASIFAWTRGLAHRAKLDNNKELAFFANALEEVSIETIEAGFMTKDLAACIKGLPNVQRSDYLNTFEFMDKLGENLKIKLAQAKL
T cruzi growth-2 = inhibitors of T. cruzi proliferation; 5,600 tested, 72% active; AID 651739; inhibition, % at 8.35 µM; shares compounds with T cruzi growth-1; T. cruzi beta-gal in NIH3T3, GalScreen luminescence, 90 h;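 active = mean replicate inhibition above about 95% and at least 55% of replicates individually reaching it, limit read from the data; inconclusive = only one of the two criteria is met; inactive = neither criterion is met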
T cruzi growth-3 = inhibitors of T. cruzi proliferation. shares compounds with T cruzi growth-1. T. cruzi beta-gal in NIH3T3, GalScreen luminescence, 90 h. inhibition, % at 2.09 µM. 5,600 tested, 21% active. AID 651740;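 active = mean inhibition above about 95%, with at least 55% of replicates also reaching it, limit read from the data; inconclusive = meets just one of the two conditions; inactive = meets neither condition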
NIH3T3 tox = NIH/3T3 (mouse) viability loss; shares compounds with T cruzi growth-1; NIH/3T3 viability, CellTiter-Glo ATP luminescence, 90 h; cytotoxicity (signal decrease), % at 8.35 µM; 5,600 tested, 14% active; AID 651742;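 active = mean signal decrease across replicates above about 35% based on untreated-well scatter, with enough replicates individually passing, limit read from the data; inconclusive = no rule stated though some were filed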
NIH3T3 tox 2 = cytotoxicity in mouse NIH/3T3 fibroblasts; shares compounds with T cruzi growth-1; inhibition, % at 24.9 µM; AID 651744; 5,600 tested, 56% active; NIH/3T3 viability, CellTiter-Glo ATP luminescence, 90 h;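 active = mean loss of cell viability signal at or above a set limit, and enough replicates individually reaching it; inconclusive = meets only the mean limit or only the replicate share; inactive = meets neither condition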
Numbers stand for hits; – = inactive; ? = inconclusive; · = no result given.

SMILES	GASC1 inh	T cruzi growth-1	IDH1 R132H inh	T cruzi growth-2	T cruzi growth-3	NIH3T3 tox	NIH3T3 tox 2
CC(C)C#Cc1ccc2c(c1)O[C@@H](CN(C)C(=O)C1CCC1)[C@@H](C)CN([C@H](C)CO)S2(=O)=O	–	–	·	·	·	·	·
C[C@@H]1CN([C@H](C)CO)C(=O)c2cc(C#Cc3ccccc3F)cnc2O[C@@H]1CN(C)C	–	98.1	–	–	–	–	?
COc1ccccc1-c1ccc2c(c1)O[C@@H](CN(C)C(=O)c1ccncc1)[C@@H](C)CN([C@@H](C)CO)S2(=O)=O	–	108.1	–	96.1	–	–	24.9
N#C[C@@H]1[C@H](c2ccc(-c3ccccc3F)cc2)[C@@H](CO)N1C(=O)C1CC1	–	–	·	·	·	·	·
Cc1ccc(N(C(C)C(=O)Nc2ccccc2F)S(C)(=O)=O)cc1 (stereo unspecified)	·	·	–	·	·	·	·
Cc1ccc(S(=O)(=O)N(C)C[C@H]2OCCCC[C@H](C)Oc3ccc(NC(=O)c4ccccc4)cc3C(=O)N([C@@H](C)CO)C[C@@H]2C)cc1	–	104	–	106	–	–	–
O=C(c1ccccc1)N1CC2(C1)[C@@H](c1ccccc1)[C@@H](CO)N2C(=O)CC1CC1	–	·	·	·	·	·	·
C[C@H](CO)N1C[C@H](C)[C@H](CN(C)C(=O)Nc2ccccc2)OCCCC[C@H](C)Oc2ccc(NS(=O)(=O)c3ccc(Cl)cc3)cc2C1=O	79	124	·	110	–	–	–
Cc1cc(NS(=O)(=O)c2ccc(NC(=O)c3csc4ccccc34)cc2)no1	·	·	–	·	·	·	·
Cc1cc(C)c(S(=O)(=O)N(C)CC(=O)Nc2ccccc2F)c(C)c1	·	·	–	·	·	·	·
COc1ccccc1-n1c(SCC(=O)N(c2ccccc2)c2ccccc2)nc2ccccc2c1=O	·	·	–	·	·	·	·
O=C(CCCN1C(=O)c2ccccc2C1=O)Nc1cccc(Cl)c1Cl	·	·	–	·	·	·	·
COC(=O)c1cc(OC)c(OC)cc1NC(=O)COc1ccc(Cl)cc1Br	·	·	–	·	·	·	·
C[C@@H]1CN([C@@H](C)CO)C(=O)c2cccc(N(C)C)c2O[C@H]1CN(C)Cc1ccc(Cl)c(Cl)c1	–	–	·	·	·	·	·
Cc1cccc(S(=O)(=O)N2CCCCN3[C@H](C2)[C@H](c2ccc(C#C[C@H](C)O)cc2)[C@@H]3CO)c1	–	110	·	110	–	41	–
C[C@@H]1CCCCO[C@H](CN(C)S(=O)(=O)c2ccc(Cl)cc2)[C@H](C)CN([C@H](C)CO)C(=O)c2cc(NS(=O)(=O)c3ccccc3)ccc2O1	–	–	–	·	·	·	·
C[C@@H]1CN([C@H](C)CO)S(=O)(=O)c2ccc(-c3ccc(F)cc3)cc2O[C@H]1CN(C)C(=O)Nc1ccccc1F	–	–	·	·	·	·	·
CC1OC(Oc2cc(O)c(C3OC(C)C(O)C(O)C3O)c3oc(-c4ccc(O)cc4)cc(=O)c23)C(O)C(O)C1O (stereo unspecified)	·	·	–	·	·	·	·
COc1ccc(NC(=O)Nc2ccc3c(c2)C(=O)N([C@@H](C)CO)C[C@H](C)[C@H](CN(C)C(=O)Nc2ccc(C(F)(F)F)cc2)OCCCC[C@H](C)O3)cc1	–	?	–	104.2	111.5	–	–
C[C@@H]1CN([C@@H](C)CO)C(=O)c2cccc(NS(C)(=O)=O)c2O[C@@H]1CN(C)S(=O)(=O)c1cccs1	–	–	–	·	·	·	·
Cn1c(SCC(=O)Nc2cccc(Br)c2)nnc1-c1cccs1	·	·	–	·	·	·	·
Cc1ccc(S(=O)(=O)Nc2ccc3c(c2)C(=O)N([C@@H](C)CO)C[C@H](C)[C@@H](CN(C)S(=O)(=O)c2ccc(F)cc2)OCCCC[C@@H](C)O3)cc1	–	·	–	·	·	·	·
C[C@H]1CN([C@@H](C)CO)S(=O)(=O)c2ccc(C#Cc3ccncc3)cc2O[C@H]1CN(C)C(=O)Nc1ccc2c(c1)OCO2	–	–	·	·	·	·	·
C[C@@H]1CN([C@@H](C)CO)C(=O)c2cc(C#Cc3ccccc3F)cnc2O[C@H]1CN(C)S(C)(=O)=O	–	–	–	·	·	·	·
CC(C)(C)[S@@](=O)N1Cc2cc(C(=O)NCCc3ccncc3)nc(-c3cccc(-c4cccc(C#N)c4)c3)c2[C@H]1CCO	–	–	–	·	·	·	·
SMILES	GASC1 inh	T cruzi growth-1	IDH1 R132H inh	T cruzi growth-2	T cruzi growth-3	NIH3T3 tox	NIH3T3 tox 2
COc1ccc(NC(=O)Nc2ccc3c(c2)C(=O)N([C@@H](C)CO)C[C@@H](C)[C@H](CN(C)C(=O)Nc2ccc(C(F)(F)F)cc2)OCCCC[C@@H](C)O3)cc1	–	114.3	–	108.8	109.4	–	–
C[C@H](CO)N1C[C@H](C)[C@H](CN(C)S(=O)(=O)c2cccs2)OCCCC[C@H](C)Oc2ccc(NC(=O)Nc3ccc4c(c3)OCO4)cc2C1=O	–	86.4	–	105.9	–	–	27.0
O=C(Nc1ccccc1F)N1CCCCN2[C@H](CO)[C@H](c3ccc(C4=CCCC4)cc3)[C@@H]2C1	–	109.9	·	109.3	–	–	–
Cn1cnc(S(=O)(=O)N2CCCCN3[C@H](CO)[C@H](c4ccc(C#CC5CCCC5)cc4)[C@@H]3C2)c1	–	106.6	·	?	–	–	33.4
O=C(CC(C(=O)O)N1CCCCC1)Nc1cccc(Cl)c1 (stereo unspecified)	·	·	–	·	·	·	·
N#Cc1cccc(-c2ccc3c(c2)[C@@H]2[C@@H](CCN2C(=O)c2ccc4c(c2)OCO4)[C@@H](CO)N3)c1	–	–	·	·	·	·	·
CC(C)(C)[S@@](=O)N1Cc2cc(C(=O)NCCN3CCCC3)nc(-c3cccc(-c4ccc(C#N)cc4)c3)c2[C@H]1CCO	–	–	–	·	·	·	·
COCC#Cc1ccc2c(c1)O[C@@H](CN(C)Cc1cccnc1)[C@H](C)CN([C@H](C)CO)S2(=O)=O	–	–	–	·	·	·	·
N#C[C@H]1[C@@H](c2ccc(-c3ccccc3)cc2)[C@H](CO)N1C(=O)Cc1ccccc1	–	104	·	110	–	–	31
Cc1cccc(S(=O)(=O)N2C[C@@H]3[C@H](c4ccccc42)[C@H](CO)N3CC2CCCC2)c1	–	98.4	·	104.4	–	–	98.6
COc1ccc(S(=O)(=O)N[C@@H]2C=C[C@@H](CC(=O)N3CCC(Cc4ccccc4)CC3)O[C@H]2CO)cc1	–	?	–	–	–	–	31.7
C[C@@H]1CN([C@@H](C)CO)S(=O)(=O)c2ccc(C#CC3CC3)cc2O[C@@H]1CN(C)C(=O)c1ccccc1	–	–	–	·	·	·	·
C[C@H](CO)N1C[C@H](C)[C@@H](CN(C)Cc2ccc(F)cc2)Oc2cc(C#CCN(C)C)ccc2S1(=O)=O	–	–	–	·	·	·	·
COc1ccc(NC(=O)N(C)C[C@@H]2OCCCC[C@H](C)Oc3ccc(NC(=O)Nc4ccc5c(c4)OCO5)cc3C(=O)N([C@@H](C)CO)C[C@@H]2C)cc1	–	–	–	·	·	·	·
Cc1ccc(C)c(NC(=O)CCCN2C(=O)c3ccccc3C2=O)c1	·	·	–	·	·	·	·
